{
  "source": "ChEMBL document CHEMBL1125590",
  "about": "“Purine and 1-deazapurine ribonucleosides and deoxyribonucleosides: synthesis and biological activity” (J Med Chem, 1991)",
  "data": [
    {"molecular_target": "T1, Adenosine deaminase (Bos taurus, UniProt P56658)", "T1 sequence (P56658 whole entry)": "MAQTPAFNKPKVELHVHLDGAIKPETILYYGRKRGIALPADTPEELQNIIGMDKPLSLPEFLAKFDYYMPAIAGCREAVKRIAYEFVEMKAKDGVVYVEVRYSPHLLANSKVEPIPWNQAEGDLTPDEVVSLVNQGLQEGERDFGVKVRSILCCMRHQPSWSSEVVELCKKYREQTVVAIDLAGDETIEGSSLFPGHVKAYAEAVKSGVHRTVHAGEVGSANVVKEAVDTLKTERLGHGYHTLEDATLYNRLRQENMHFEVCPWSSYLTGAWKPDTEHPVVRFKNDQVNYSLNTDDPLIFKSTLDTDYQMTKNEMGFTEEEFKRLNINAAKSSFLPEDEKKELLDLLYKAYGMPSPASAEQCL", "test": "Compound was tested for the inhibition of Adenosine deaminase from calf intestine.", "details": "not given; call rule not given here", "units": {"Ki": "µM"}, "values": [
      {"smiles": "OC[C@H]1O[C@@H](n2cnc3c(NO)ccnc32)C[C@@H]1O", "Ki": 0.27},
      {"smiles": "Cc1ccc(C(=O)OC[C@H]2O[C@@H](n3cnc4c(NO)ccnc43)C[C@@H]2OC(=O)c2ccc(C)cc2)cc1", "Ki": 5.3},
      {"smiles": "OC[C@H]1O[C@@H](n2cnc3c(NO)ccnc32)[C@H](O)[C@@H]1O", "Ki": 1.2},
      {"smiles": "OC[C@H]1OC(n2cnc3c(NO)cc(Cl)nc32)[C@H](O)[C@@H]1O", "note": "(stereo partly specified)", "Ki": 69}
    ]},
    {"system": "P388", "test": "Compound was tested for its antitumor activity to inhibit 50% of tumor cell growth in mouse leukemia P388 cell lines.", "type": "functional", "details": "read-out: ID50 (the source's name)", "how_it_was_run": "(§1)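 L1210 and P388 murine leukemia cells were kept in RPMI 1640 with 10% fetal calf serum, penicillin and streptomycin, plus 1 mM β-mercaptoethanol added at 1% (L1210) or 2% (P388). Stocks were 1 mg/mL in 5% DMSO, diluted in water (0.5% DMSO at the top dose). Cells were plated at 3×10^4/mL and treated immediately for 72 h, then Coulter-counted as % of control; IC50 was taken from concentration–response curves.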", "units": {"IC50": "µM"}, "values": [
      {"smiles": "OC[C@H]1OC(n2cnc3c(NO)nc(Cl)nc32)[C@H](O)[C@@H]1O", "note": "(stereo partly specified)", "IC50": 75.5},
      {"smiles": "O=[N+]([O-])c1ccnc2c1ncn2[C@H]1C[C@H](O)[C@@H](CO)O1", "IC50": 20.6},
      {"smiles": "O=[N+]([O-])c1cc(Cl)nc2c1ncn2C1O[C@H](CO)[C@@H](O)[C@H]1O", "note": "(stereo partly specified)", "IC50": 1.5},
      {"smiles": "Cc1ccc(C(=O)OC[C@H]2O[C@@H](n3cnc4c(NO)nc(Cl)nc43)C[C@@H]2OC(=O)c2ccc(C)cc2)cc1", "IC50": 10.4},
      {"smiles": "OC[C@H]1O[C@@H](n2cnc3c(NO)ccnc32)C[C@@H]1O", "IC50": 67.6},
      {"smiles": "Cc1ccc(C(=O)OC[C@H]2O[C@@H](n3cnc4c(NO)cc(Cl)nc43)C[C@@H]2OC(=O)c2ccc(C)cc2)cc1", "IC50": 4.3},
      {"smiles": "Cc1ccc(C(=O)OC[C@H]2O[C@@H](n3cnc4c(NO)ccnc43)C[C@@H]2OC(=O)c2ccc(C)cc2)cc1", "IC50": 16.9},
      {"smiles": "OC[C@H]1O[C@@H](n2cnc3c(NO)ccnc32)[C@H](O)[C@@H]1O", "IC50": 4.9},
      {"smiles": "Nc1ncnc2c1ncn2[C@@H]1O[C@H](CO)[C@@H](O)[C@@H]1O", "note": "[VIDARABINE]", "IC50": 16.8},
      {"smiles": "OC[C@H]1O[C@@H](n2cnc3/c(=N\\O)[nH]cnc32)[C@H](O)[C@@H]1O", "IC50": 1.6},
      {"smiles": "OC[C@H]1OC(n2cnc3c(NO)cc(Cl)nc32)[C@H](O)[C@@H]1O", "note": "(stereo partly specified)", "IC50": 60}
    ]},
    {"molecular_target": "T1, Adenosine deaminase", "test": "Compound was tested for the inhibition of Adenosine deaminase from calf intestine; NA indicates not active", "details": "not given", "values": [
      {"smiles": "OC[C@H]1OC(n2cnc3c(NO)nc(Cl)nc32)[C@H](O)[C@@H]1O", "note": "(stereo partly specified)", "Ki": "Not Active"},
      {"smiles": "O=[N+]([O-])c1ccnc2c1ncn2[C@H]1C[C@H](O)[C@@H](CO)O1", "Ki": "Not Active"},
      {"smiles": "O=[N+]([O-])c1cc(Cl)nc2c1ncn2C1O[C@H](CO)[C@@H](O)[C@H]1O", "note": "(stereo partly specified)", "Ki": "Not Active"},
      {"smiles": "Cc1ccc(C(=O)OC[C@H]2O[C@@H](n3cnc4c(NO)nc(Cl)nc43)C[C@@H]2OC(=O)c2ccc(C)cc2)cc1", "Ki": "Not Active"},
      {"smiles": "Cc1ccc(C(=O)OC[C@H]2O[C@@H](n3cnc4c(NO)cc(Cl)nc43)C[C@@H]2OC(=O)c2ccc(C)cc2)cc1", "Ki": "Not Active"}
    ]},
    {"system": "L1210", "test": "Compound was tested for its antitumor activity to inhibit 50% of tumor cell growth in mouse leukemia L1210 cell lines.", "type": "functional", "details": "read-out: ID50 (the source's name)", "how_it_was_run": "as §1", "units": {"IC50": "µM"}, "values": [
      {"smiles": "OC[C@H]1OC(n2cnc3c(NO)nc(Cl)nc32)[C@H](O)[C@@H]1O", "note": "(stereo partly specified)", "IC50": 94.4},
      {"smiles": "O=[N+]([O-])c1ccnc2c1ncn2[C@H]1C[C@H](O)[C@@H](CO)O1", "IC50": 14.9},
      {"smiles": "O=[N+]([O-])c1cc(Cl)nc2c1ncn2C1O[C@H](CO)[C@@H](O)[C@H]1O", "note": "(stereo partly specified)", "IC50": 0.9},
      {"smiles": "Cc1ccc(C(=O)OC[C@H]2O[C@@H](n3cnc4c(NO)nc(Cl)nc43)C[C@@H]2OC(=O)c2ccc(C)cc2)cc1", "IC50": 4.9},
      {"smiles": "OC[C@H]1O[C@@H](n2cnc3c(NO)ccnc32)C[C@@H]1O", "IC50": "> 100"},
      {"smiles": "Cc1ccc(C(=O)OC[C@H]2O[C@@H](n3cnc4c(NO)cc(Cl)nc43)C[C@@H]2OC(=O)c2ccc(C)cc2)cc1", "IC50": 4.8},
      {"smiles": "Cc1ccc(C(=O)OC[C@H]2O[C@@H](n3cnc4c(NO)ccnc43)C[C@@H]2OC(=O)c2ccc(C)cc2)cc1", "IC50": 22.5},
      {"smiles": "OC[C@H]1O[C@@H](n2cnc3c(NO)ccnc32)[C@H](O)[C@@H]1O", "IC50": 5.3},
      {"smiles": "Nc1ncnc2c1ncn2[C@@H]1O[C@H](CO)[C@@H](O)[C@@H]1O", "note": "[VIDARABINE]", "IC50": 21.7},
      {"smiles": "OC[C@H]1O[C@@H](n2cnc3/c(=N\\O)[nH]cnc32)[C@H](O)[C@@H]1O", "IC50": 3.1},
      {"smiles": "OC[C@H]1OC(n2cnc3c(NO)cc(Cl)nc32)[C@H](O)[C@@H]1O", "note": "(stereo partly specified)", "IC50": 91}
    ]}
  ]
}
